Results gathered from unrelated publications.
Compare with care: the assays were run in different laboratories.
Target: Insulin-like growth factor 1 receptor (IGF1R, Homo sapiens, UniProt P08069)

CN1CCN(C(=O)c2ccc(NC(=O)Nc3ccc(N(C)c4ccnc(Nc5ccc(CS(C)(=O)=O)cc5)n4)cc3)cc2)CC1  remaining binding (binding; 1 µM): 100%
C1=C/COCc2cc(ccc2OCCN2CCCC2)Nc2nccc(n2)-c2cccc(c2)COC/1  remaining binding (binding; 0.1 µM): 83%
CCCCC(=O)Nc1ccc(-c2ccc3ncn(CCC)c(=O)c3c2)cn1  remaining binding (binding, competition with immobilised ligand; 0.5 µM): 98%
CC#CC(=O)N1CCC[C@H]1c1nc(-c2ccc(C(=O)Nc3ccccn3)cc2)c2c(N)nccn12  inhibition (enzyme activity, inhibitor; 1 µM): 3%
N#Cc1ccc(NC(=O)Nc2ccccc2)cc1  remaining binding (cell-free assay, competition with immobilised ligand; 25 µM): 100%
COc1ccc2oc(-c3ccc4nc(N)oc4c3)c/c(=N\c3ccccc3NC(=O)CCN)c2c1  remaining binding (binding; 1 µM): 93%
C[C@H]1CC[C@H](n2c3cnccc3c3cnc(Nc4ccc5c(n4)CCN(C(=O)CO)C5)nc32)CC1  remaining binding (binding; 1 µM): 100%
C=CC(=O)N1CCC([C@@H]2CCNc3c(C(N)=O)c(-c4ccc(Oc5ccccc5)cc4)nn32)CC1  inhibition (cell-free assay; 1 µM): 14%
C#Cc1cnc(Nc2ccnc(CO)c2)nc1Nc1ccccc1S(C)(=O)=NC#N (stereo not drawn)  remaining signal (cell-free assay; 1 µM): 36%
